Structures are written as SMILES.

The target in assay [1] is T1, Angiotensin-converting enzyme (Oryctolagus cuniculus, UniProt P12822).
T1 sequence (P12822 whole entry): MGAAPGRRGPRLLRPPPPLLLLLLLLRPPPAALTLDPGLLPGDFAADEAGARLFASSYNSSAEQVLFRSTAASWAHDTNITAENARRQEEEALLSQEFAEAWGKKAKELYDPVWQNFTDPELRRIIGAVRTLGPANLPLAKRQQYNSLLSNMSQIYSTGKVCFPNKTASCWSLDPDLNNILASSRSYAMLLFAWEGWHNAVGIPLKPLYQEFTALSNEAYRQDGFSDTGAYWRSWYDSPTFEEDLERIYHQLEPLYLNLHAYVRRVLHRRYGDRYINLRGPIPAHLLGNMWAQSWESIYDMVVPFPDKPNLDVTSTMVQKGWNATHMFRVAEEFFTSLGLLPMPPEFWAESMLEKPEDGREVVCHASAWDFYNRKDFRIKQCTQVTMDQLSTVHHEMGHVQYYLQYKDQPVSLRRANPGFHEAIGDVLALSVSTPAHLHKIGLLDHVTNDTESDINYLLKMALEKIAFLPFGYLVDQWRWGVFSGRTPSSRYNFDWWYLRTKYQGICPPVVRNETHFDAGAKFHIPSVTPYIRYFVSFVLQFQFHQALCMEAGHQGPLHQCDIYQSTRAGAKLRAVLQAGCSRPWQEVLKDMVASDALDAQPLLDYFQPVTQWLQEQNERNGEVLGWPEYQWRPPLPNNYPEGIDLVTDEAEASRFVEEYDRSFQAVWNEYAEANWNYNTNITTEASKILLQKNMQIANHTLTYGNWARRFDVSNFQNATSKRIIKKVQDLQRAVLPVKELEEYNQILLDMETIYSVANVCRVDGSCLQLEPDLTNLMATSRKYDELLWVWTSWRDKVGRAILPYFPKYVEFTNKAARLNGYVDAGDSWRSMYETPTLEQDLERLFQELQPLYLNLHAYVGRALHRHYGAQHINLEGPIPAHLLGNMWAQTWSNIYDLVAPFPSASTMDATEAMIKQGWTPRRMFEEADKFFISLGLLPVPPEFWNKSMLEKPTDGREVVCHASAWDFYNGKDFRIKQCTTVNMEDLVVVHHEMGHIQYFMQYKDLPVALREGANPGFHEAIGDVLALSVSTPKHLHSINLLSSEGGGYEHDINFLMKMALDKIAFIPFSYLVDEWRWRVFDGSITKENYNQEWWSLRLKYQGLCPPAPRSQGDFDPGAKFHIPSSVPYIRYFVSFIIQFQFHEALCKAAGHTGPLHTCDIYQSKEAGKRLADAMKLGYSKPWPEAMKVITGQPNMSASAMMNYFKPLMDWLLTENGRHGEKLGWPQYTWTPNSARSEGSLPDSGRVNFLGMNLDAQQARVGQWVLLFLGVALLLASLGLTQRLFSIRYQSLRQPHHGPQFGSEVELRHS
In words: In vitro inhibition of angiotensin I converting enzyme from rabbit lung. The class given is tissue-based.

For assay [2], the system named is Rattus norvegicus. In words: Percent inhibitory activity against angiotensin I pressor response 15 min after intravenous administration at dose 0.1 mg/kg. The class given is functional. The following applies: 0.25 h. The procedure, abridged:
(§1)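 Normotensive rats received the test compound intravenously. The angiotensin I pressor response was measured 15 min after dosing and reported as percent inhibition.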

Assay [3] relates to Rattus norvegicus. In words: Percent inhibitory activity against angiotensin I pressor response 2 hr after peroral administration at dose 1 mg/kg. The assay is classed as functional. The following applies: route oral. The procedure, abridged: (§2)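 Normotensive rats were dosed orally. The angiotensin I pressor response was followed, and the maximum percent inhibition 2 h after administration was reported.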

Assay [4] has as its system Rattus norvegicus. As to the kind of experiment: Percent inhibitory activity against angiotensin I pressor response 2 hr after peroral administration at dose 10 mg/kg. The assay is classed as functional. The note with it: route oral. The procedure, abridged:
as §2

For assay [5], the system named is Rattus norvegicus. As to the kind of experiment: Percent inhibitory activity against angiotensin I pressor response 15 min after intravenous administration at dose 1 mg/kg. The assay is classed as functional. The note with it: 0.25 h. The procedure, abridged: as §1

By IC50 is commonly meant the midpoint of a concentration-inhibition curve. High values mean lower potency, low ones higher potency. `CN(C)CCOC(=O)[C@@H]1Cc2ccccc2N1C(=O)CC[C@@H](NC(=O)OCc1ccccc1)C(=O)O`: it took 7 nM to reach half-maximal inhibition in assay [1] (IC50).

Consider `O=C(N[C@H](CCC(=O)N1CCC[C@H]1C(=O)O)C(=O)O)OCc1ccccc1`, for which it took 50 nM to reach half-maximal inhibition in assay [1] (IC50).

Consider `O=C(N[C@@H](CCC(=O)N1c2ccccc2CC1C(=O)O)C(=O)O)OCc1ccccc1` (some centres undefined), for which, in assay [1], the 50% inhibitory concentration (IC50) came out at 500 nM.

Take `O=C1OCN(C(=O)OCc2ccccc2)[C@@H]1CCC(=O)N1c2ccccc2C[C@H]1C(=O)O`: 52 nM corresponded to half-maximal inhibition in assay [1] (IC50).

`O=C(O)[C@@H](CCC(=O)N1c2ccccc2C[C@H]1C(=O)O)NCc1ccccc1` displayed an IC50 in assay [1] of 300 nM.

Compound `Cc1ccc(S(=O)(=O)N[C@H](CCC(=O)N2c3ccccc3C[C@H]2C(=O)O)C(=O)O)cc1` had an IC50 in assay [1] of 20 nM.

As to `COc1ccc(N(CC(=O)O)C(=O)CC[C@@H](NC(=O)OCc2ccccc2)C(=O)O)cc1OC`, in assay [1], it took 21 nM to reach half-maximal inhibition (IC50).

The inhibition in vivo is the share of the control response that was lost under treatment. High values mean strong suppression, low ones little suppression. `O=C(N[C@H](CCC(=O)N1c2ccccc2C[C@H]1C(=O)O)C(=O)O)c1ccccc1` came in with an IC50 in assay [1] of 28 nM. In the assay on Rattus norvegicus [2], this compound had an inhibition in vivo at 0.1 mg/kg of 55%.

`O=C(N[C@H](CCC(=O)N1c2ccccc2C[C@H]1C(=O)O)C(=O)O)c1ccccn1` showed an IC50 in assay [1] of 57 nM.

`O=C(O)[C@@H](CCC(=O)N1c2ccccc2C[C@H]1C(=O)O)N(Cc1ccccc1)C(=O)OCc1ccccc1` yielded a half-maximal inhibitory concentration (IC50) in assay [1] of 10000 nM.

Compound `O=C(N[C@H](CCC(=O)N1c2ccccc2C[C@H]1C(=O)O)C(=O)O)c1cccnc1` yielded an IC50 in assay [1] of 24 nM. This compound also yielded an inhibition in vivo at 0.1 mg/kg with Rattus norvegicus [2] of 79%. The inhibition in vivo at 1 mg/kg in the assay on Rattus norvegicus [3] worked out at 0%.

Regarding `CC(=O)N[C@H](CCC(=O)N1c2ccccc2C[C@H]1C(=O)O)C(=O)O`, the concentration for half-maximal inhibition (IC50) in assay [1] amounted to 95 nM.

For the compound `O=C(N[C@H](CCC(=O)N1c2ccccc2CCC1C(=O)O)C(=O)O)OCc1ccccc1` (some centres undefined), 88 nM corresponded to half-maximal inhibition in assay [1] (IC50).

In assay [1], `CN(C)CCCOC(=O)[C@@H]1Cc2ccccc2N1C(=O)CC[C@@H](NC(=O)OCc1ccccc1)C(=O)O` registered an IC50 of 37 nM.

In turn, `O=C(O)CN(C(=O)CC[C@@H](NC(=O)OCc1ccccc1)C(=O)O)C1CCCC1` came in with a half-inhibitory concentration (IC50) in assay [1] of 40 nM.

In assay [1], `O=C(NCCCCC(NC(=O)OCc1ccccc1)C(=O)N[C@H](CCC(=O)N1c2ccccc2C[C@H]1C(=O)O)C(=O)O)OCc1ccccc1` (some centres undefined) had an IC50 of 61 nM.

For `NC(=O)[C@@H]1Cc2ccccc2N1C(=O)CC[C@@H](NC(=O)OCc1ccccc1)C(=O)O`, in assay [1], the IC50 came out at 160 nM.

In assay [1], `O=C(NC(CCC(=O)N1c2ccccc2C[C@@H]1C(=O)O)C(=O)O)OCc1ccccc1` (some centres undefined) gave an IC50 of 7 nM. Also, the inhibition in vivo at 0.1 mg/kg with Rattus norvegicus [2] was found to be 70%. 1 mg/kg produced 0% inhibition in vivo in the assay on Rattus norvegicus [3].

In turn, `NCCCCC(N)C(=O)N[C@H](CCC(=O)N1c2ccccc2C[C@H]1C(=O)O)C(=O)O` (some centres undefined) had an IC50 in assay [1] of 188 nM.

Compound `O=C(N[C@H](CCC(=O)N1C[C@H]2CCCC[C@H]2C[C@H]1C(=O)O)C(=O)O)OCc1ccccc1` came in with an IC50 in assay [1] of 17 nM.

In the case of `O=C(O)[C@@H](CCC(=O)N1c2ccccc2C[C@H]1C(=O)O)NS(=O)(=O)Cc1ccccc1`, the IC50 in assay [1] is 29 nM.

For `CCOC(=O)[C@@H](CCC(=O)N1c2ccccc2C[C@H]1C(=O)O)NC(=O)c1cccnc1`, half-maximal inhibition in assay [1] (IC50) required 2200 nM. The inhibition in vivo at 10 mg/kg with Rattus norvegicus [4] is 30%. Further, the inhibition in vivo at 1 mg/kg in the assay on Rattus norvegicus [5] stood at 100%.

In assay [1], `O=C(N[C@H](CCC(=O)N1Cc2ccccc2C[C@H]1C(=O)O)C(=O)O)OCc1ccccc1` yielded an IC50 of 14 nM.

On to `O=C(CCc1ccccc1)N[C@H](CCC(=O)N1c2ccccc2C[C@H]1C(=O)O)C(=O)O`, for which, in assay [1], the midpoint of inhibition, the IC50, lay at 40 nM. The compound also registered an inhibition in vivo at 1 mg/kg in the assay on Rattus norvegicus [5] of 76%.

As for `N[C@H](CCC(=O)N1c2ccccc2C[C@H]1C(=O)O)C(=O)O`, the IC50 in assay [1] was 10000 nM.

Regarding `CCOC(=O)[C@@H]1Cc2ccccc2N1C(=O)CC[C@@H](NC(=O)OCc1ccccc1)C(=O)O`, the IC50 in assay [1] was 4700 nM.

As to `O=C(N[C@H](CCC(=O)N1[C@H](C(=O)O)C[C@@H]2CCCC[C@@H]21)C(=O)O)OCc1ccccc1`, 2.7 nM corresponded to half-maximal inhibition in assay [1] (IC50).

Compound `O=C(Nc1ccccc1)N[C@H](CCC(=O)N1c2ccccc2C[C@H]1C(=O)O)C(=O)O` returned an IC50 in assay [1] of 44 nM.

As for `O=C(N[C@H](CCC(=O)N1c2ccccc2C[C@H]1C(=O)OCc1cccnc1)C(=O)O)OCc1ccccc1`, the IC50 in assay [1] is 350 nM. Besides, the inhibition in vivo at 10 mg/kg in the assay on Rattus norvegicus [4] came to 15%. For the same compound, the inhibition in vivo at 1 mg/kg in the assay on Rattus norvegicus [5] was found to be 70%.

These data come from ChEMBL document CHEMBL1122837, “Angiotensin converting enzyme inhibitors: N-substituted D-glutamic acid gamma dipeptides” (J Med Chem, 1985).
